Inhibition type and IC50 data for four molecules are collected here from paper PMC11079110 (Heliyon, 2024).

For assay [1], the target named is human KMO (Homo sapiens, UniProt O15229). The experiment in a line: Kinetics study. The format is biochemical. The settings on record: Lineweaver-Burk plots, 0–40 μM compound, 0–20 μM L-Kyn. Summed up:
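Human KMO was exposed to graded test compound concentrations across a range of L-Kyn concentrations. Reaction velocities were plotted as double reciprocals (Lineweaver-Burk). Inhibition type was assigned from how the x- and y-intercepts, reflecting Km and Vmax, shifted with inhibitor. Each condition was run in triplicate, and the experiments were repeated three times.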

Assay [2] relates to KMO. The settings on record: read-out: IC50 (KMO inhibitor); cited from earlier work.

human KMO, sequence (O15229 whole entry): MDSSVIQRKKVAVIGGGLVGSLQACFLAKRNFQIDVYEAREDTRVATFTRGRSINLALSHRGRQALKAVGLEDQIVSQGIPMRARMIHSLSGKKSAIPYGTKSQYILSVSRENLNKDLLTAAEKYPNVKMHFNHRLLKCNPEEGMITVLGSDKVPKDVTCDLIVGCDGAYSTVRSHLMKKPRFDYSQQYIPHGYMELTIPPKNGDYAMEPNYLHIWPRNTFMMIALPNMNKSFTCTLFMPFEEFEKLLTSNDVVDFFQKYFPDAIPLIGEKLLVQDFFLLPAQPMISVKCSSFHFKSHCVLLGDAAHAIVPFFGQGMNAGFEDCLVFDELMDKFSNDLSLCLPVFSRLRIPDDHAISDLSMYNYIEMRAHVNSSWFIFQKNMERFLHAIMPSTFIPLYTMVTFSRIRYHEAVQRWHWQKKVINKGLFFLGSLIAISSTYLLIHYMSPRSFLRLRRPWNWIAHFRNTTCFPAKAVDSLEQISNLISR

As to `O=c1cc(-c2ccc(O)cc2)oc2cc(O)cc(O)c12` [Apigenin], the Inhibition type entry in assay [1] is “non-competitive inhibition”; in assay [1] (listed as apigenin), “non-competitive inhibitors”.

For `Cc1ccc([C@@H](C)Oc2cc3onc(CCC(=O)O)c3cc2Cl)nn1` [GSK 366], the 50% inhibitory concentration (IC50) in assay [2] is 2.3 nM.

As to `COc1cc(O)c2c(=O)cc(-c3ccc(O)cc3)oc2c1` [Genkwanin], the Inhibition type entry was “non-competitive inhibition” in assay [1] and “non-competitive inhibitors” in assay [1] (listed as genkwanin).

Take `O=C(O)[C@H]1C[C@@H]1C(=O)c1ccc(Cl)c(Cl)c1` [UPF-648]: the 50% inhibitory concentration (IC50) in assay [2] was 20 nM.

What is called IC50 is the concentration at which inhibition is half-maximal.
